{
  "source": "ChEMBL document CHEMBL3804761",
  "about": "“Synthesis of a stable and orally bioavailable englerin analogue” (Bioorg Med Chem Lett, 2016)",
  "assay_type_in_all_cases": "functional",
  "key": {"[1]": {"test": "Growth inhibition of human Caki1 cells incubated for 48 hrs by sulforhodamine B assay", "conditions": "CAKI-1, 48 h", "in_short": "(§1)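 NCI 60-cell-line panel, standard protocol. Cells exposed to compound for two days, growth read by sulforhodamine B staining. Tested at five 10-fold dilutions, top concentration 100 µM, to give dose-response curves.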"}, "[2]": {"test": "Growth inhibition of human OVCAR4 cells incubated for 48 hrs by sulforhodamine B assay", "conditions": "OVCAR-4, 48 h", "in_short": "as §1"}, "[3]": {"test": "Growth inhibition of human SKOV3 cells assessed as cell growth at 10 uM incubated for 48 hrs by sulforhodamine B assay relative to control", "conditions": "SK-OV-3, 48 h, read-out: Activity", "in_short": "(§2)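 Run in the standard NCI 60-cell-line screen. Cells were exposed to drug for two days, and the read-out was sulforhodamine B staining. Compound was tested at a single final concentration of 10 µM in every line, and results are reported as growth percent.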"}, "T47D": {"system": "T47D", "test": "Growth inhibition of human T47D cells assessed as cell growth at 10 uM incubated for 48 hrs by sulforhodamine B assay relative to control", "conditions": "read-out: Activity", "in_short": "(§3)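 NCI 60-cell line standard protocol, one-dose screen: single final concentration 10 µM, 2-day drug exposure, sulforhodamine B (SRB) endpoint; read-out is growth percent relative to untreated control.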"}, "[4]": {"test": "Growth inhibition of human HL-60(TB) cells incubated for 48 hrs by sulforhodamine B assay", "conditions": "HL-60, 48 h", "in_short": "as §1"}, "Malme-3M": {"system": "Malme-3M", "test": "Growth inhibition of human MALME-3M cells incubated for 48 hrs by sulforhodamine B assay", "in_short": "as §1"}, "[5]": {"test": "Growth inhibition of human OVCAR4 cells assessed as cell growth at 10 uM incubated for 48 hrs by sulforhodamine B assay relative to control", "conditions": "OVCAR-4, 48 h, read-out: Activity", "in_short": "as §2"}, "[6]": {"test": "Growth inhibition of human LOXIMVI cells incubated for 48 hrs by sulforhodamine B assay", "conditions": "LOX IMVI", "in_short": "as §1"}, "KM12": {"system": "KM12", "test": "Growth inhibition of human KM12 cells assessed as cell growth at 10 uM incubated for 48 hrs by sulforhodamine B assay relative to control", "conditions": "KM12, 48 h, read-out: Activity", "in_short": "as §2"}, "SK-MEL-5": {"system": "SK-MEL-5", "test": "Growth inhibition of human SK-MEL-5 cells incubated for 48 hrs by sulforhodamine B assay", "conditions": "SK-MEL-5, 48 h", "in_short": "as §1"}, "[7]": {"test": "Growth inhibition of human OVCAR5 cells assessed as cell growth at 10 uM incubated for 48 hrs by sulforhodamine B assay relative to control", "conditions": "OVCAR-5, 48 h, read-out: Activity", "in_short": "as §2"}, "[8]": {"test": "Growth inhibition of human OVCAR5 cells incubated for 48 hrs by sulforhodamine B assay", "conditions": "OVCAR-5, 48 h", "in_short": "as §1"}, "[9]": {"test": "Growth inhibition of human HOP62 cells incubated for 48 hrs by sulforhodamine B assay", "conditions": "HOP-62, 48 h", "in_short": "as §1"}, "MDA-MB-231": {"system": "MDA-MB-231", "test": "Growth inhibition of human MDA-MB-231 cells assessed as cell growth at 10 uM incubated for 48 hrs by sulforhodamine B assay relative to control", "conditions": "MDA-MB-231, 48 h, read-out: Activity", "in_short": "as §2"}, "A498": {"system": "A498", "test": "Growth inhibition of human A498 cells incubated for 48 hrs by sulforhodamine B assay", "conditions": "A498, 48 h"}, "[10]": {"test": "Growth inhibition of human PC3 cells incubated for 48 hrs by sulforhodamine B assay", "conditions": "PC-3, 48 h", "in_short": "as §1"}, "[11]": {"test": "Growth inhibition of human RXF393 cells incubated for 48 hrs by sulforhodamine B assay", "conditions": "RXF 393, 48 h", "in_short": "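Run in the NCI 60-cell-line protocol, with 2-day drug exposure and sulforhodamine B read-out. Dose-response testing used five 10-fold dilutions starting from a high concentration of 100 µM.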"}, "[12]": {"test": "Growth inhibition of human Hs 578T cells assessed as cell growth at 10 uM incubated for 48 hrs by sulforhodamine B assay relative to control", "conditions": "read-out: Activity"}, "[13]": {"test": "Growth inhibition of human HCC2998 cells incubated for 48 hrs by sulforhodamine B assay", "conditions": "HCC 2998, 48 h", "in_short": "as §1"}, "SR": {"system": "SR", "test": "Growth inhibition of human SR cells incubated for 48 hrs by sulforhodamine B assay", "in_short": "(§4)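 Tested in the standard NCI 60-cell-line protocol with two-day drug exposure and a sulforhodamine B endpoint. Compounds were first screened at a single final concentration of 10 µM, reported as growth percent. They were then run as five 10-fold dilutions starting from a high concentration of 100 µM to give dose-response curves.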"}, "NCI/ADR-RES": {"system": "NCI/ADR-RES", "test": "Growth inhibition of human NCI/ADR-RES cells incubated for 48 hrs by sulforhodamine B assay", "in_short": "as §1"}, "[14]": {"test": "Growth inhibition of human UACC257 cells incubated for 48 hrs by sulforhodamine B assay", "conditions": "UACC-257, 48 h", "in_short": "as §4"}, "[15]": {"test": "Growth inhibition of human UACC257 cells assessed as cell growth at 10 uM incubated for 48 hrs by sulforhodamine B assay relative to control", "conditions": "UACC-257, 48 h, read-out: Activity", "in_short": "as §3"}, "NCI-H23": {"system": "NCI-H23", "test": "Growth inhibition of human NCI-H23 cells assessed as cell growth at 10 uM incubated for 48 hrs by sulforhodamine B assay relative to control", "conditions": "NCI-H23, 48 h, read-out: Activity", "in_short": "as §2"}, "MDA-MB-468": {"system": "MDA-MB-468", "test": "Growth inhibition of human MDA-MB-468 cells incubated for 48 hrs by sulforhodamine B assay", "conditions": "MDA-MB-468, 48 h", "in_short": "as §1"}, "[16]": {"conditions": "read-out: pLC50 (the source's name) (converted)"}},
  "data": [
    {"smiles": "CC(C)[C@@]12C[C@@H](NC(=O)CO)[C@@](C)(O1)[C@@H]1CC[C@@H](C)[C@H]1[C@@H]2OC(=O)/C=C/C1CCCCC1", "values": [
      {"measurement": "GI50", "setting": "[1]", "value": "> 44.7", "unit": "µM"},
      {"measurement": "LC50", "setting": "[1]", "value": "> 44.7", "unit": "µM"},
      {"measurement": "TGI", "setting": "[1]; read-out: pTGI (converted)", "value": "> 44.7", "unit": "µM"},
      {"measurement": "GI50", "setting": "[2]", "value": "> 44.7", "unit": "µM"},
      {"measurement": "LC50 (concentration killing 50% of cells)", "setting": "[2]", "value": "> 44.7", "unit": "µM"},
      {"measurement": "TGI", "setting": "[2]; read-out: pTGI (converted)", "value": "> 44.7", "unit": "µM"},
      {"measurement": "growth at 10 µM", "setting": "[3]", "value": 103, "unit": "%"},
      {"measurement": "growth at 10 µM", "setting": "T47D", "value": 102, "unit": "%"},
      {"measurement": "GI50", "setting": "[4]", "value": "> 44.7", "unit": "µM"},
      {"measurement": "CC50", "setting": "[4]; [16]", "value": "> 44.7", "unit": "µM"},
      {"measurement": "TGI", "setting": "[4]; read-out: pTGI (converted)", "value": "> 44.7", "unit": "µM"},
      {"measurement": "GI50", "setting": "Malme-3M", "value": "> 44.7", "unit": "µM"},
      {"measurement": "LC50", "setting": "Malme-3M", "value": "> 44.7", "unit": "µM"},
      {"measurement": "TGI", "setting": "Malme-3M; read-out: pTGI (converted)", "value": "> 44.7", "unit": "µM"},
      {"measurement": "growth at 10 µM", "setting": "[5]", "value": 98.6, "unit": "%"},
      {"measurement": "GI50", "setting": "[6]", "value": "> 44.7", "unit": "µM"},
      {"measurement": "LC50", "setting": "[6]", "value": "> 44.7", "unit": "µM"},
      {"measurement": "TGI", "setting": "[6]; read-out: pTGI (converted)", "value": "> 44.7", "unit": "µM"},
      {"measurement": "growth at 10 µM", "setting": "KM12", "value": 104, "unit": "%"},
      {"measurement": "GI50", "setting": "SK-MEL-5", "value": "> 44.7", "unit": "µM"},
      {"measurement": "LC50", "setting": "SK-MEL-5", "value": "> 44.7", "unit": "µM"},
      {"measurement": "TGI", "setting": "SK-MEL-5; read-out: pTGI (converted)", "value": "> 44.7", "unit": "µM"},
      {"measurement": "growth at 10 µM", "setting": "[7]", "value": 92.6, "unit": "%"},
      {"measurement": "GI50", "setting": "[8]", "value": "> 44.7", "unit": "µM"},
      {"measurement": "LC50", "setting": "[8]", "value": "> 44.7", "unit": "µM"},
      {"measurement": "TGI", "setting": "[8]; read-out: pTGI (converted)", "value": "> 44.7", "unit": "µM"},
      {"measurement": "GI50", "setting": "[9]", "value": "> 44.7", "unit": "µM"},
      {"measurement": "LC50", "setting": "[9]", "value": "> 44.7", "unit": "µM"},
      {"measurement": "TGI", "setting": "[9]; read-out: pTGI (converted)", "value": "> 44.7", "unit": "µM"},
      {"measurement": "growth at 10 µM", "setting": "MDA-MB-231", "value": 107, "unit": "%"},
      {"measurement": "LC50", "setting": "A498", "value": "> 44.7", "unit": "µM"},
      {"measurement": "GI50", "setting": "A498; read-out: GI50", "value": 5.62, "unit": "µM"},
      {"measurement": "GI50", "setting": "A498; read-out: pGI50 (converted)", "value": 5.62, "unit": "µM"},
      {"measurement": "TGI", "setting": "A498; read-out: pTGI (converted)", "value": 21.4, "unit": "µM"},
      {"measurement": "GI50", "setting": "[10]", "value": "> 44.7", "unit": "µM"},
      {"measurement": "CC50", "setting": "[10]; [16]", "value": "> 44.7", "unit": "µM"},
      {"measurement": "TGI", "setting": "[10]; read-out: pTGI (converted)", "value": "> 44.7", "unit": "µM"},
      {"measurement": "GI50", "setting": "[11]", "value": 13.8, "unit": "µM"},
      {"measurement": "CC50", "setting": "[11]; [16]", "value": "> 44.7", "unit": "µM"},
      {"measurement": "TGI", "setting": "[11]; read-out: pTGI (converted)", "value": "> 44.7", "unit": "µM"},
      {"measurement": "growth at 10 µM", "setting": "[12]", "value": 73, "unit": "%"},
      {"measurement": "GI50", "setting": "[13]", "value": "> 44.7", "unit": "µM"},
      {"measurement": "LC50", "setting": "[13]", "value": "> 44.7", "unit": "µM"},
      {"measurement": "TGI", "setting": "[13]; read-out: pTGI (converted)", "value": "> 44.7", "unit": "µM"},
      {"measurement": "GI50", "setting": "SR", "value": "> 44.7", "unit": "µM"},
      {"measurement": "LC50", "setting": "SR", "value": "> 44.7", "unit": "µM"},
      {"measurement": "TGI", "setting": "SR; read-out: pTGI (converted)", "value": "> 44.7", "unit": "µM"},
      {"measurement": "GI50", "setting": "NCI/ADR-RES", "value": 40.7, "unit": "µM"},
      {"measurement": "LC50", "setting": "NCI/ADR-RES", "value": "> 44.7", "unit": "µM"},
      {"measurement": "TGI", "setting": "NCI/ADR-RES; read-out: pTGI (converted)", "value": "> 44.7", "unit": "µM"},
      {"measurement": "GI50", "setting": "[14]", "value": "> 44.7", "unit": "µM"},
      {"measurement": "CC50", "setting": "[14]; [16]", "value": "> 44.7", "unit": "µM"},
      {"measurement": "TGI", "setting": "[14]; read-out: pTGI (converted)", "value": "> 44.7", "unit": "µM"},
      {"measurement": "growth at 10 µM", "setting": "[15]", "value": 98.2, "unit": "%"},
      {"measurement": "growth at 10 µM", "setting": "NCI-H23", "value": 99.4, "unit": "%"},
      {"measurement": "GI50", "setting": "MDA-MB-468", "value": "> 44.7", "unit": "µM"},
      {"measurement": "CC50", "setting": "MDA-MB-468; [16]", "value": "> 44.7", "unit": "µM"},
      {"measurement": "TGI", "setting": "MDA-MB-468; read-out: pTGI (converted)", "value": "> 44.7", "unit": "µM"}
    ]}
  ]
}
